Measured values reported in ChEMBL document CHEMBL4673384, “Studying Histone Deacetylase Inhibition and Apoptosis Induction of Psammaplin A Monomers with Modified Thiol Group” (ACS Med Chem Lett, 2021).
The source made the active and inactive calls. No cut-off for these calls is given here.

Key:
[1] = biological target: T1, Protein deacetylase HDAC6 (Homo sapiens) (UniProt Q9UBN7); assay: Inhibition of HDAC6 in human HL-60 cells assessed as increase in acetylated alpha tubulin level at 0.5 to 8 uM after 24 hrs by Western blot analysis; format: cell-based; conditions: dose 0.5-8 µM
T1 sequence (whole entry): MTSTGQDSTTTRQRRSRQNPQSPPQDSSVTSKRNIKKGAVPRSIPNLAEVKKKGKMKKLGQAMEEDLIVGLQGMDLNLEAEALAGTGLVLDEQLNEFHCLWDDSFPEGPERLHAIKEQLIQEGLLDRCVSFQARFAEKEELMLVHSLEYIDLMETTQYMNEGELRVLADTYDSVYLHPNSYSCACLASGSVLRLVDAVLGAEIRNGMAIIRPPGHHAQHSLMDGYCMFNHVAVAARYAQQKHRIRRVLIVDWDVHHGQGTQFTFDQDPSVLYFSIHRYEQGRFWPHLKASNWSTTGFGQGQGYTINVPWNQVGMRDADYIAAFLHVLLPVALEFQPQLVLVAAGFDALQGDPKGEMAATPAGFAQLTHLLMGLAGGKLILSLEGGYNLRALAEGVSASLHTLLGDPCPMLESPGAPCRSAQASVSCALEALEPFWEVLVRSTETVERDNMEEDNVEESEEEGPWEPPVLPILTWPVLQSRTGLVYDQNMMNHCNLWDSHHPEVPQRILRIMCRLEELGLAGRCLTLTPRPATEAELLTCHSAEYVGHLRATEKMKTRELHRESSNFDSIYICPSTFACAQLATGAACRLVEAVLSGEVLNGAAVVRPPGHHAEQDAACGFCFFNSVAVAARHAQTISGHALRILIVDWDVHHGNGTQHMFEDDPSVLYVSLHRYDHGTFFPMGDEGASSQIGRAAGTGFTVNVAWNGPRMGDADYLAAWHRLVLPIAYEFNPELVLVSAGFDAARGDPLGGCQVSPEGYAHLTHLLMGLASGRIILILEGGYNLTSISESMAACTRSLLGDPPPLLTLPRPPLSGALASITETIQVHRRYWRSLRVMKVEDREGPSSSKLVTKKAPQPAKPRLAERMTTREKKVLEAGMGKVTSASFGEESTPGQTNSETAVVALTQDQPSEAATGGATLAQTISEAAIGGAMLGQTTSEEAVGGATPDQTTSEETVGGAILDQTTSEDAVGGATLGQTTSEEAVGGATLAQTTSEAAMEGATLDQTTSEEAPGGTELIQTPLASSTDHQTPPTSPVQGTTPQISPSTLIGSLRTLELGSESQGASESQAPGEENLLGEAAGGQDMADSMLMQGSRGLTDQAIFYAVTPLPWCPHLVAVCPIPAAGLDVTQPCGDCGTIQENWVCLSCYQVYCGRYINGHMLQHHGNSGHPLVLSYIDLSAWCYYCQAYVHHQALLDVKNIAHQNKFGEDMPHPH
Summary of the method: (§1)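 Compound given to HL-60 cells for 24 h at the stated concentrations, then lysed. Acetyl-histone H3 and acetyl-α-tubulin levels were read by Western blot, with total H3, α-tubulin or β-actin as references.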

HL-60 [2] = assay: Induction of apoptosis in human HL-60 cells assessed as necrotic cells at 2 uM incubated for 24 hrs by propidium iodide and annexin-V FITC staining based FACS analysis (reference value: 0.5 %); format: functional
HL-60 [3] = assay: Induction of apoptosis in human HL-60 cells assessed as early apoptotic cells at 2 uM incubated for 24 hrs by propidium iodide and annexin-V FITC staining based FACS analysis (reference value: 2.9 %); format: functional
HL-60 [4] = assay: Induction of apoptosis in human HL60 cells assessed as necrotic cells at 4 uM incubated for 24 hrs by propidium iodide and annexin-V FITC staining based FACS analysis (reference value: 0.5 %); format: functional
[5] = Toxicity in mouse LL/2 cells inoculated C57BL/6J mouse assessed as effect on body weight by measuring end body weight at 100 mg/kg, ip administered for 12 days and measured for every 2 days (reference value: 17.8 +/- 0.7 g); format: organism-based; conditions: in vivo, 288 h, time 12 day
HL-60 [6] = assay: Induction of apoptosis in human HL-60 cells assessed as cleavage of PARP at 0.5 to 8 uM after 24 hrs Western blot analysis; format: functional, cell-based; conditions: dose 0.5-8 µM
Summary of the method: (§2)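 HL-60 cells were treated for 24 h at the indicated concentrations, then analysed by Western blot. Blots were probed for cleavage of PARP and caspase-3, -8 and -9. Ac-H3, Ac-α-tubulin and β-actin were also detected, with β-actin as the loading reference.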

[7] = Toxicity in mouse LL/2 cells inoculated C57BL/6J mouse assessed as effect on body weight by measuring initial body weight at 100 mg/kg, ip administered for 12 days and measured for every 2 days (reference value: 18.6 +/- 0.8 g); format: organism-based; conditions: in vivo, 288 h, time 12 day
[8] = biological target: Histone deacetylase 3 (Homo sapiens) (UniProt O15379); assay: Inhibition of HDAC3 in human HL-60 cells assessed as increase in Ac-H3 level at 0.5 to 8 uM incubated for 24 hrs by Western blot analysis; format: cell-based; conditions: dose 0.5-8 µM; summary of the method: as §1
Chain of Histone deacetylase 3 (Homo sapiens) (O15379 whole entry): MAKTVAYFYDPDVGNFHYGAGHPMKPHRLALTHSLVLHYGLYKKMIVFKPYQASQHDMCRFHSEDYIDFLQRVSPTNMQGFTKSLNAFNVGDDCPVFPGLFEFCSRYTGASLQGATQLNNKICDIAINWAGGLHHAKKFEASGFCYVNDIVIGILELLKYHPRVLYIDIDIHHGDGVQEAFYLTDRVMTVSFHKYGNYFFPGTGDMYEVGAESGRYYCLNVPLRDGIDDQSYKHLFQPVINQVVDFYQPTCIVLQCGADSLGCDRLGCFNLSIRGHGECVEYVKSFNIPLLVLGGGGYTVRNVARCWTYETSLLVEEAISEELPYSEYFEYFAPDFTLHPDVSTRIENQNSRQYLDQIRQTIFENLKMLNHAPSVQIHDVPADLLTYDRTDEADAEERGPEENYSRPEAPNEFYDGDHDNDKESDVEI

HL-60 [9] = assay: Induction of apoptosis in human HL-60 cells assessed as late apoptotic cells at 2 uM incubated for 24 hrs by propidium iodide and annexin-V FITC staining based FACS analysis (reference value: 4.2 %); format: functional
HL-60 [10] = assay: Induction of apoptosis in human HL-60 cells assessed as early apoptotic cells at 4 uM incubated for 24 hrs by propidium iodide and annexin-V FITC staining based FACS analysis (reference value: 2.9 %); format: functional
HL-60 [11] = assay: Induction of apoptosis in human HL-60 cells assessed as cleavage of caspase-8 at 0.5 to 8 uM after 24 hrs Western blot analysis; format: functional, cell-based; conditions: dose 0.5-8 µM; summary of the method: as §2
Histone deacetylase 1 [12] = biological target: T2, Histone deacetylase 1 (Homo sapiens, UniProt Q13547); assay: Inhibition of HDAC1 in human HL-60 cells assessed as increase in Ac-H3 level at 0.5 to 8 uM incubated for 24 hrs by Western blot analysis; format: cell-based; conditions: dose 0.5-8 µM; summary of the method: as §1
T2 sequence (Q13547 whole entry): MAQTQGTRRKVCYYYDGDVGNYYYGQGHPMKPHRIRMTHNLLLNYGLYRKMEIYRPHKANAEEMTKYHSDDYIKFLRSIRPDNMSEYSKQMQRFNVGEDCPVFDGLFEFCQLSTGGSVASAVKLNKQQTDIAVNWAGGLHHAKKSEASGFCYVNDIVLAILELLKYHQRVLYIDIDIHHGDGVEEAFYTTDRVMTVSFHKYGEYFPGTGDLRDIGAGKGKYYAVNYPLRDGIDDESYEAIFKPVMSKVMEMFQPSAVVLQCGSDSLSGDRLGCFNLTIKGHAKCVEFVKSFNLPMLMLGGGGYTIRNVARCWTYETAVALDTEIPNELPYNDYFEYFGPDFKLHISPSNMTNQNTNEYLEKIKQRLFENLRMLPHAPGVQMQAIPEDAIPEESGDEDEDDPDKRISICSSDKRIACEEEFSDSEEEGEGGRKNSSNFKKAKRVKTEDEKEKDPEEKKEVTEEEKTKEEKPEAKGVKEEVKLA

HL-60 [13] = assay: Induction of apoptosis in human HL-60 cells assessed as cleavage of caspase-9 at 0.5 to 8 uM after 24 hrs Western blot analysis; format: functional, cell-based; conditions: dose 0.5-8 µM; summary of the method: as §2
HL-60 [14] = assay: Induction of apoptosis in human HL-60 cells assessed as early apoptotic cells at 2 uM incubated for 24 hrs by propidium iodide and annexin-V FITC staining based FACS analysis (reference value: 2.8 %); format: functional
HL-60 [15] = assay: Induction of apoptosis in human HL-60 cells assessed as necrotic cells at 0.5 uM incubated for 24 hrs by propidium iodide and annexin-V FITC staining based FACS analysis (reference value: 0.3 %); format: functional
Histone deacetylase 1 [16] = biological target: T2, Histone deacetylase 1; assay: Inhibition of HDAC1 in human HL-60 cells assessed as increase in Ac-H3 level at 0.5 to 2 uM incubated for 24 hrs by Western blot analysis; format: cell-based; conditions: dose 0.5-2 µM; summary of the method: as §1
[17] = biological target: T1, Protein deacetylase HDAC6 (Homo sapiens); assay: Inhibition of HDAC6 in human HL-60 cells assessed as increase in acetylated alpha tubulin level at 0.5 uM after 24 hrs by Western blot analysis; format: cell-based; summary of the method: as §1
[18] = biological target: Histone deacetylase 3 (Homo sapiens) (UniProt O15379); assay: Inhibition of HDAC3 in human HL-60 cells assessed as increase in Ac-H3 level at 0.5 to 2 uM incubated for 24 hrs by Western blot analysis; format: cell-based; conditions: dose 0.5-2 µM; summary of the method: as §1
HL-60 [19] = assay: Induction of apoptosis in human HL-60 cells assessed as cleavage of caspase-9 at 0.5 to 2 uM after 24 hrs Western blot analysis; format: functional, cell-based; conditions: dose 0.5-2 µM; summary of the method: as §2

## O=C(NCCS)/C(Cc1ccc(O)c(Br)c1)=N/O
[1]
  inhibition: inactive
HL-60 [2]
  Activity: 0.3%
HL-60 [3]
  Activity: 2.4%
HL-60 [4]
  Activity: 0.3%
[5]
  Activity: 16.9 g
HL-60 [6]
  Activity: Active
[7]
  Activity: 18.6 g
[8]
  inhibition: Active
HL-60 [9]
  Activity: 3.7%
HL-60 [10]
  Activity: 1.6%
HL-60 [11]
  Activity: Active
Histone deacetylase 1 [12]
  inhibition: Active
HL-60 [13]
  Activity: Active

## O=C(NCCSSCCNC(=O)/C(Cc1ccc(O)c(Br)c1)=N/O)/C(Cc1ccc(O)c(Br)c1)=N/O [PSAMMAPLIN A]
[1]
  inhibition: inactive
HL-60 [2]
  Activity: 3.9%
HL-60 [3]
  Activity: 4.1%
HL-60 [4]
  Activity: 3.7%
HL-60 [6]
  Activity: Active
[8]
  inhibition: Active
HL-60 [9]
  Activity: 24.9%
HL-60 [10]
  Activity: 3.4%
HL-60 [11]
  Activity: Active
Histone deacetylase 1 [12]
  inhibition: Active
HL-60 [13]
  Activity: Active

## O=C(CCNC(=O)/C(Cc1ccc(O)c(Br)c1)=N/O)NO
HL-60 [14]
  Activity: 7.3%
HL-60 [15]
  Activity: 0.2%
Histone deacetylase 1 [16]
  inhibition: Active
[17]
  inhibition: Active
[18]
  inhibition: Active
HL-60 [19]
  Activity: Active
